Experimental data as given in ChEMBL document CHEMBL1142269, “Imidazo[4,5-c]quinolines as inhibitors of the PI3K/PKB-pathway” (Bioorg Med Chem Lett, 2008).

Assays:
[1] = biological target: T1, 3-phosphoinositide-dependent protein kinase 1 (Homo sapiens, UniProt O15530); assay: Inhibition of PDK1
T1 sequence (O15530 whole entry): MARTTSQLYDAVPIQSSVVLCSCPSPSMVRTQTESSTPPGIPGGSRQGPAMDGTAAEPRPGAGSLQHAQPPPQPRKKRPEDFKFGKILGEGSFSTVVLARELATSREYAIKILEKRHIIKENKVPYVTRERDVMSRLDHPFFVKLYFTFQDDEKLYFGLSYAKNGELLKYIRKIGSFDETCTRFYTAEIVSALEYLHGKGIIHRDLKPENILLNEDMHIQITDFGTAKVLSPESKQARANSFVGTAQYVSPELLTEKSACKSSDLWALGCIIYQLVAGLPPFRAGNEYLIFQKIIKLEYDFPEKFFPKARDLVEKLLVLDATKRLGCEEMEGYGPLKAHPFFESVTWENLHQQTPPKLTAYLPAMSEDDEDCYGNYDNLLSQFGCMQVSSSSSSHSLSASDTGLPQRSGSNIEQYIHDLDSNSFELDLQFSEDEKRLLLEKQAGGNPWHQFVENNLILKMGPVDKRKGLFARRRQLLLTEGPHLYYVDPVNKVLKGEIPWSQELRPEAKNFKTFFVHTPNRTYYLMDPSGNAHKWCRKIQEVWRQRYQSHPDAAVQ
Outline: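 Biochemical PDK1 enzymatic activity assay at 10 µM ATP; IC50 determined.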

[2] = Antiproliferative activity against human U87MG cells; format: functional, cell-based, U-87MG ATCC; details: U-87 MG
Outline: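 Antiproliferation run in vitro on U87MG cells; potency expressed as EC50.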

[3] = biological target: Phosphatidylinositol 4,5-bisphosphate 3-kinase catalytic subunit alpha isoform (Homo sapiens, UniProt P42336); assay: Inhibition of PI3K p110alpha
[4] = biological target: Phosphatidylinositol 4,5-bisphosphate 3-kinase catalytic subunit beta isoform (Homo sapiens, UniProt P42338); assay: Inhibition of PI3K p110beta
[5] = biological target: T2, Phosphatidylinositol 4,5-bisphosphate 3-kinase catalytic subunit delta isoform (Homo sapiens, UniProt O00329); assay: Inhibition of PI3K p110delta
T2 sequence (O00329 whole entry): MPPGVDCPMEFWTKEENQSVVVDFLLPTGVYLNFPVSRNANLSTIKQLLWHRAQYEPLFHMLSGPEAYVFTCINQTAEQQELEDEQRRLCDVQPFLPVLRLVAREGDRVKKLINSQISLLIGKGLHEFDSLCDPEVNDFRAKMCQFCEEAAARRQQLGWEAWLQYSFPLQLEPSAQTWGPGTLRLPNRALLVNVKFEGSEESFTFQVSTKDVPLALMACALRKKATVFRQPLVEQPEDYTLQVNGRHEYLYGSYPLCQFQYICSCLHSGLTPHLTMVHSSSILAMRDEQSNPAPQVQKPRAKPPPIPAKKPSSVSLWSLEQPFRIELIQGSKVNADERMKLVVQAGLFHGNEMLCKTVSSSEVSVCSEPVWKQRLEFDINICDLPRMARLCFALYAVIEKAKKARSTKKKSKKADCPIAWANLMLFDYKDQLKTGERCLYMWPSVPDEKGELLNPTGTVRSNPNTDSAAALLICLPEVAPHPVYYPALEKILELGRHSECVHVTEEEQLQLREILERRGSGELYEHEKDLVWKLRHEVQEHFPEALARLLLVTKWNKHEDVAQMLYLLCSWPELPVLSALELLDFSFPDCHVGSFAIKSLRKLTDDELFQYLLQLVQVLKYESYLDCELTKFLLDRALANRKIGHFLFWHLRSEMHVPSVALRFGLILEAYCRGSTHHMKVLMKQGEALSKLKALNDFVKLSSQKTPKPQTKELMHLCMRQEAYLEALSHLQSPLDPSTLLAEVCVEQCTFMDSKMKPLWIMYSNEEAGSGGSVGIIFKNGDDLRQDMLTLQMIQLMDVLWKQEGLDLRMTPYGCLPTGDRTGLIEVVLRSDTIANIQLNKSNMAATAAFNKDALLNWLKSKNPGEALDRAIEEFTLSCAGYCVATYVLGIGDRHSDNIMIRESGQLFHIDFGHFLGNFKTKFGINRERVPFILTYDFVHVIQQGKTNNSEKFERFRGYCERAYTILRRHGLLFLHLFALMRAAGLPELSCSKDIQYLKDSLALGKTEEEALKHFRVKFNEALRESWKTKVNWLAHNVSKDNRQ

[6] = biological target: Phosphatidylinositol 4,5-bisphosphate 3-kinase catalytic subunit gamma isoform (Homo sapiens, UniProt P48736); assay: Inhibition of PI3K p110gamma
[7] = Antitumor activity in athymic mouse bearing human PC3M tumor assessed as reduction of tumor growth at 75 mg/kg, po bid after 15 days; format: functional, PC-3M; design: scale not given: the % may be the effect or the level left
Outline: (§1)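 PC3M tumour-bearing mice, compound formulated in NMP/PEG300, given orally twice per day at 50 or 75 mg/kg. Tumour volume read on day 15. T/C = mean difference of treated group ÷ mean difference of vehicle-treated control group × 100.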

[8] = Antitumor activity in athymic mouse bearing human PC3M tumor assessed as reduction of tumor growth at 50 mg/kg, po bid after 15 days; format: functional, PC-3M; design: scale not given: the % may be the effect or the level left; outline: as §1
[9] = Antitumor activity in mouse bearing human PC3M tumor assessed as reduction of tumor growth at 50 mg/kg, po bid after 27 days; format: functional, PC-3M; design: scale not given: the % may be the effect or the level left
Outline: (§2)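 PC3M tumour-bearing mice, oral dosing twice per day at 50 or 60 mg/kg in NMP/PEG300 vehicle. T/C taken on day 27 as mean difference of treated group over mean difference of vehicle control, ×100. Significance by one-way ANOVA followed by post hoc Dunnett's test versus control.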

[10] = Antitumor activity in mouse bearing human PC3M tumor assessed as reduction of tumor growth at 60 mg/kg, po bid after 27 days; format: functional, PC-3M; design: scale not given: the % may be the effect or the level left; outline: as §2
[11] = Inhibition of PKA at 10 uM
[12] = biological target: RAC-alpha serine/threonine-protein kinase (Homo sapiens) (UniProt P31749); assay: Inhibition of PKB at 10 uM
Chain of RAC-alpha serine/threonine-protein kinase (Homo sapiens) (P31749 whole entry): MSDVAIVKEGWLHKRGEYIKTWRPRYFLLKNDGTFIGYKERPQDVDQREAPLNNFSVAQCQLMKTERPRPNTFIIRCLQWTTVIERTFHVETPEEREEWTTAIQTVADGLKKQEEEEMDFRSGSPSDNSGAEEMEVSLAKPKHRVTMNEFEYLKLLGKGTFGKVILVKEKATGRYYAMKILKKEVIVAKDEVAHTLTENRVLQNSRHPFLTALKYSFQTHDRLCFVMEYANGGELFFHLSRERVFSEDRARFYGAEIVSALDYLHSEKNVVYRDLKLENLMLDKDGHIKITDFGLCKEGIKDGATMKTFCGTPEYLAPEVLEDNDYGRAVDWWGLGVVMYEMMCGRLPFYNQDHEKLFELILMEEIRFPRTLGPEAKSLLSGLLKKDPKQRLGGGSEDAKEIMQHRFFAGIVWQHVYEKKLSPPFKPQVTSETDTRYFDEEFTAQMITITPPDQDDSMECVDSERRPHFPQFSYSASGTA

Chain of Phosphatidylinositol 4,5-bisphosphate 3-kinase catalytic subunit gamma isoform (P48736 whole entry, canonical isoform): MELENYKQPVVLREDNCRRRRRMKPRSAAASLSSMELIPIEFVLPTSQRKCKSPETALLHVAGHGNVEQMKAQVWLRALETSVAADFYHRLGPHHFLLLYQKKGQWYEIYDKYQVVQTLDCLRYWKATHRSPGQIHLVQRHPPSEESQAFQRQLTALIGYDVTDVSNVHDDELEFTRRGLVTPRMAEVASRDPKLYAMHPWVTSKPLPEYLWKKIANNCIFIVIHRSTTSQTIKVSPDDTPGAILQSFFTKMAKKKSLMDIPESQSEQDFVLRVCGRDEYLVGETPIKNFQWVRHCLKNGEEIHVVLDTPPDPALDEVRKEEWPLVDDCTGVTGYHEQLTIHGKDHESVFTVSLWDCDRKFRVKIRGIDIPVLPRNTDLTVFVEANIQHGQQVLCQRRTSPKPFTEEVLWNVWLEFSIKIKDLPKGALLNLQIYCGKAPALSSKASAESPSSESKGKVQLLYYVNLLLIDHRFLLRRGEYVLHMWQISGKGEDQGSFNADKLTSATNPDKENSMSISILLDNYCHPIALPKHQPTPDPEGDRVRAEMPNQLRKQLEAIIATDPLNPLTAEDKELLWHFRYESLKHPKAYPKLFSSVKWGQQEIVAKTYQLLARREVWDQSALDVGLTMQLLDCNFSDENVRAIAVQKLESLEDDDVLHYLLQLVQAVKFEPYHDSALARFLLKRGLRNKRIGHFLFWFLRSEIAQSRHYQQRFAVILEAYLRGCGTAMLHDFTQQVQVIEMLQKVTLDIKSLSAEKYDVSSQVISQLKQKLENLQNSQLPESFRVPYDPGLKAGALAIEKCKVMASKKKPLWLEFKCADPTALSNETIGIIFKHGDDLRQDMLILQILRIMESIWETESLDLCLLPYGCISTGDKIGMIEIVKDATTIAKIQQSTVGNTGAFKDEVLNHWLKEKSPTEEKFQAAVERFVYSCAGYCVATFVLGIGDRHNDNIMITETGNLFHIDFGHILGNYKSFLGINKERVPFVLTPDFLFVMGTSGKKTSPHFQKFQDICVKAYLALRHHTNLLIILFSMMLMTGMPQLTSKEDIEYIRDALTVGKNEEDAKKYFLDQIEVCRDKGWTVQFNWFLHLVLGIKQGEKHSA
Chain of Phosphatidylinositol 4,5-bisphosphate 3-kinase catalytic subunit beta isoform (P42338 whole entry, canonical isoform): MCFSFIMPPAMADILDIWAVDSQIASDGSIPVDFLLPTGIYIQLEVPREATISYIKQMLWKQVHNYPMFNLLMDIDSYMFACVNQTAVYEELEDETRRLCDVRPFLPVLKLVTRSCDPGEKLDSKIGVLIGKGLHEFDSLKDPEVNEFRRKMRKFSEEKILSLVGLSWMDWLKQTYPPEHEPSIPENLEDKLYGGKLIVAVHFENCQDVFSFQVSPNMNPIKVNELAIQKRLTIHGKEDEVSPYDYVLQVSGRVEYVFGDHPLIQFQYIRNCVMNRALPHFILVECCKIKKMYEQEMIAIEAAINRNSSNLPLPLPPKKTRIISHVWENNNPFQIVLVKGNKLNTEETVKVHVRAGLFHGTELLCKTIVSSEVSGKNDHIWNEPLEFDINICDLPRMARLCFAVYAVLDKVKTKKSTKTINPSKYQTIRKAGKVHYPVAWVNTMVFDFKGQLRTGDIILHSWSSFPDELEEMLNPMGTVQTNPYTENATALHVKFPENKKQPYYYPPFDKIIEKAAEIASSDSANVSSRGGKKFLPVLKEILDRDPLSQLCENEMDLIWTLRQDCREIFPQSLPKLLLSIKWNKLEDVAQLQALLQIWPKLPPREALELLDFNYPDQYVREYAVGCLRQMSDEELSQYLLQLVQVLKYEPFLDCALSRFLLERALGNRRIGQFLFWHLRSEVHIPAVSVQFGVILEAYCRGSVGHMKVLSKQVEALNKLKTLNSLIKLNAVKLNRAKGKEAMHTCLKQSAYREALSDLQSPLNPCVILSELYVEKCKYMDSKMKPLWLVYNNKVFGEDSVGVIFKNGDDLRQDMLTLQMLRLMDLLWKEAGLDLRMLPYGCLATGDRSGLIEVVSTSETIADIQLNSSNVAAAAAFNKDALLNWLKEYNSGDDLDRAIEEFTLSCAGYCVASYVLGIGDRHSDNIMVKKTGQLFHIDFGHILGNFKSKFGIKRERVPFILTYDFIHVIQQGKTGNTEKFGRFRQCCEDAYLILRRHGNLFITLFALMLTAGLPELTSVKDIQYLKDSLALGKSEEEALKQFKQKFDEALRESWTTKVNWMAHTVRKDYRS
Chain of Phosphatidylinositol 4,5-bisphosphate 3-kinase catalytic subunit alpha isoform (P42336 whole entry, canonical isoform): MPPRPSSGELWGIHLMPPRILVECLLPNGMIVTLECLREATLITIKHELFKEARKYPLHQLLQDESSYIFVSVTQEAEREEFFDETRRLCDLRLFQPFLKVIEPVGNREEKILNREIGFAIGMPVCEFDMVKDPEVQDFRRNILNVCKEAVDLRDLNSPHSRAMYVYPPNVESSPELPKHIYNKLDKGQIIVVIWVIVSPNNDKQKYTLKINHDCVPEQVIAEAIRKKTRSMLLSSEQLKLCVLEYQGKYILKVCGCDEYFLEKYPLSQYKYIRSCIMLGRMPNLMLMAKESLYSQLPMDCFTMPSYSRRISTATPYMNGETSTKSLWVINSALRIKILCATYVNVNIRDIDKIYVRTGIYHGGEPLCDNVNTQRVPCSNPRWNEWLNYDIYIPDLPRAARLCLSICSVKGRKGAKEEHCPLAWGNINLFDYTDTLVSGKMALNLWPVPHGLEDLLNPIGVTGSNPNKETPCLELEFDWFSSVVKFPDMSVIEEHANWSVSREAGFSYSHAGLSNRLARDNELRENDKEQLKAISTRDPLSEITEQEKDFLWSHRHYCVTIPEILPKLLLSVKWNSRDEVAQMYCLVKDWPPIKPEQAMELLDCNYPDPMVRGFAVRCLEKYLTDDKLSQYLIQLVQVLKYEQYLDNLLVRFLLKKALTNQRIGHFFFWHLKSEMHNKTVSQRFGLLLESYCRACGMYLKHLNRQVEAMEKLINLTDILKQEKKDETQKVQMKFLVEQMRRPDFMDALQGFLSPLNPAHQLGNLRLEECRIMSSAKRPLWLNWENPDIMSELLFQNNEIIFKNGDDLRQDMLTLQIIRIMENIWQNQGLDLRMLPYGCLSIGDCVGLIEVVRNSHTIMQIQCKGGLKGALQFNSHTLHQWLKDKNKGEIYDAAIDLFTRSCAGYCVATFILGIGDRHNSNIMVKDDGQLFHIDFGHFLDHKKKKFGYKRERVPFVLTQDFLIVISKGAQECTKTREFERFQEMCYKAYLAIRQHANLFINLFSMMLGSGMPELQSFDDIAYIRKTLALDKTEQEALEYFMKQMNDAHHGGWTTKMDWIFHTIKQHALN

SMILES | IC50 [1] | IC50 [3] | IC50 [4] | IC50 [5] | IC50 [6] | inhibition [11] | inhibition [12] | EC50 [2] | Activity [7] | Activity [8] | Activity [9] | Activity [10]
Cc1nc2cnc3ccc(C#Cc4cccnc4)cc3c2n1-c1ccc(C(C)C#N)cc1 (stereo not given) | 245 nM | 56 nM | 446 nM | 35 nM | 117 nM |  |  | 143 nM | 50% | 85% |  | 
Cn1c(=O)n(-c2ccc(C(C)(C)C#N)cc2)c2c3cc(C#Cc4cccnc4)ccc3ncc21 | > 25000 nM | 72 nM | 2340 nM | 201 nM | 382 nM |  |  | 13 nM |  |  | 31% | 9%
CCc1nc2cnc3ccc(C#Cc4cccnc4)cc3c2n1-c1ccc(CC#N)cc1 | 327 nM |  |  |  |  |  |  | 400 nM |  |  |  | 

The next compounds have a lower IC50 [1] than those just listed; values first:

IC50 [1] | IC50 [3] | IC50 [4] | IC50 [5] | IC50 [6] | inhibition [11] | inhibition [12] | SMILES | EC50 [2] | Activity [7] | Activity [8] | Activity [9] | Activity [10]
150 nM |  |  |  |  |  |  | CC(C)(C#N)c1ccc(-n2cnc3cnc4ccc(C#Cc5cccnc5)cc4c32)cc1 | 446 nM |  |  |  | 
110 nM |  |  |  |  |  |  | Cc1nc2cnc3ccc(C#Cc4cccnc4)cc3c2n1-c1ccc(CC#N)cc1 | 275 nM |  |  |  | 
34 nM | 64 nM | 432 nM | 98 nM | 67 nM | 24% | 0% | N#CCc1ccc(-n2cnc3cnc4ccc(C#Cc5cccnc5)cc4c32)cc1 | 416 nM |  |  |  | 
